A number with no mark means an inactive call.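 How the source made its calls: active means growth inhibition above 25% in both replicates, a cutoff set 3 SD above the mean; inconclusive means above 25% in only one replicate; inactive means the rest.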

The test in a line: S. cerevisiae growth inhibition in permissive medium (OD615), pilot counter-assay for S. cerevisiae lifespan shortening project, permissive growth control (AID 705). The settings on record: OD615, 24 h, at 10 µM, stronger effect = higher value. In outline: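 assay system = Saccharomyces cerevisiae strain carrying genetically modified DeaD replicative-lifespan system | technique = absorbance (optical density) at 615 nm | buffer or medium = permissive raffinose/galactose medium | timing = cells pre-grown 4 h, then 24 h compound exposure, 30 °C humidified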
`CCCCOC(=O)Nc1nc(CC(=O)OCC)cs1`: the growth inhibition was -1.73%.

In the case of `N#Cc1nc(COc2ccc(Br)cc2)oc1N1CCCCCC1`, the growth inhibition is -13.1%.

Consider `COc1ccc(-c2cc(C(F)(F)F)n3nc(C(=O)N4CCCC4)cc3n2)cc1`, for which the growth inhibition is -5.39%.

Consider `CC(=O)Nc1ccc(NC(=O)C2CC(=O)N(c3cccc(C)c3C)C2)cc1` (stereo not given), for which the growth inhibition is -21.2%.

For the compound `COCCNC(=O)CN(c1ccccc1OC)S(C)(=O)=O`, the growth inhibition was -6.76%.

`O=C(COC(=O)C1(c2ccccc2F)CCCC1)N1CCN(C(=O)c2ccco2)CC1`: the growth inhibition is -13.4%.

Take `COC(=O)c1ccc(N2CCOCC2)c(NC(=O)Nc2cccc(OC)c2)c1`: the growth inhibition is -14.5%.

Regarding `Cc1cc(C(F)(F)F)nc(NCc2ccc(F)cc2)n1`, the growth inhibition is -1.39%.

On to `O=C(CCCc1ccccc1)NCc1cn2ccsc2n1`, for which the growth inhibition is -8.33%.

Consider `O=C(CSc1nc(-c2ccco2)cc(C(F)(F)F)n1)N1CCN(Cc2ccccc2)CC1`, for which the growth inhibition was -6.8%.

For `Cc1ccsc1-c1nc(CSCC(=O)N2CCN(c3ccccc3)CC2)c(C)o1`, the growth inhibition is -4.56%.

For `CCn1c(SCc2nc(-c3ccccc3)no2)nc2ccccc21`, the growth inhibition was -12%.

On to `COCCn1c(SCC(N)=O)nc2c(c1=O)SC(C)C2` (stereo not given), for which the growth inhibition was -1.48%.

As for `CSC1=NCCN1C(=O)COc1ccc2ccccc2c1`, the growth inhibition is -2.13%.

`O=C(CC1Sc2ccccc2NC1=O)Nc1cccc(C(=O)O)c1` (stereo not given): the growth inhibition is 0.01%.

Take `O=C(c1ccncc1)N1CCN(C(=O)c2cccc3ccccc23)CC1`: the growth inhibition was -14.8%.

`COc1ccc(C)cc1NC(=O)c1ccoc1C`: the growth inhibition is -1.21%.

Take `CCOC(=O)Cn1c(CN2CC(C)OC(C)C2)nc2c1c(=O)n(C)c(=O)n2C` (stereo not given): the growth inhibition is 3.12%.

`COc1ccc(OC)c(-n2c(SCC(=O)Nc3cc(C)on3)nnc2-c2c[nH]c3ccccc23)c1`: the growth inhibition is -1.04%.

With `COc1ccc(CCNC(=O)c2cc3ccccn3n2)c(OC)c1OC`, the growth inhibition was -3.78%.

As to `O=C(OCn1nnc2ccccc2c1=O)c1cccs1`, the growth inhibition was -7.72%.

In the case of `O=C(NCc1cn2ccsc2n1)c1cccs1`, the growth inhibition was -11.6%.

In the case of `CCOc1ccc(OCC)c(NC(=O)C2CCCN2S(=O)(=O)c2cccc3cccnc23)c1` (stereo not given), the growth inhibition was -0.54%.

Regarding `CCOCCn1c(SCCc2ccccc2)nc2c1c(=O)[nH]c(=O)n2C`, the growth inhibition is -3.39%.

In the case of `Cc1ccc(S(=O)(=O)Cc2ccc(C(=O)N3CCN(c4ccccn4)CC3)o2)cc1`, the growth inhibition was -6.39%.

Consider `CCC(C)(C(=O)NC1CCCCC1)N(Cc1ccco1)C(=O)CNC(=O)c1ccccc1` (stereo not given), for which the growth inhibition was -14.3%.

With `CCC(C)Sc1nc2c([nH]c3ccccc32)c(=O)n1C` (stereo not given), the growth inhibition is -16.9%.

In the case of `Cc1onc(-c2ccccc2Cl)c1C(=O)Nc1ccc(OCC(=O)N2CCOCC2)cc1`, the growth inhibition was 2.78%.

Take `COCCn1c(SCC(=O)Nc2ccccc2)nc2c1c(=O)[nH]c(=O)n2C`: the growth inhibition is 1.17%.

Regarding `Cc1cccc(OCC2=N/C(=C\N(C)C)C(=O)O2)c1`, the growth inhibition is -21.7%.

Consider `Cc1[nH]c2ccccc2c1CCC(N)=O`, for which the growth inhibition is -0.405%.

As for `CCCc1nc(N2CCN(C)CC2)c2sc(=S)n(-c3ccccc3)c2n1`, the growth inhibition was -8.52%.

On to `CCCc1nc(N)nc2c1C(=O)CC(C)(C)C2`, for which the growth inhibition was -15.1%.

On to `COc1ccccc1CC(=O)N1CCN(c2cccc(C(F)(F)F)c2)CC1`, for which the growth inhibition is -9.59%.

For `O=C(CCC(=O)OCCCC(F)(F)C(F)(F)F)Nc1ccccc1`, the growth inhibition was -3.25%.

Turning to `CCN1CCN(C(=O)CSCc2nc(-c3ccc(OC)c(OC)c3)oc2C)CC1`, the growth inhibition is -3.83%.

Take `COc1ccc(S(=O)(=O)n2cnc3cc(C)c(C)cc32)cc1`: the growth inhibition is 3.51%.

In the case of `Cc1cccc(C(=O)N2CCN(Cc3ccc4c(c3)OCO4)CC2)c1`, the growth inhibition was -10.7%.

Take `O=C(NCCCNC(=O)c1cccs1)c1cccs1`: the growth inhibition was 3.77%.

For the compound `Cn1c(NC(=O)CC2CCCCC2)cc(=O)n(C)c1=O`, the growth inhibition was -14%.

These data come from PubChem BioAssay.
